Consider one compound from ChEMBL document CHEMBL1144664, “Design, synthesis, and SAR of new pyrrole-oxindole progesterone receptor modulators leading to 5-(7-fluoro-3,3-dimethyl-2-oxo-2,3-dihydro-1H-indol-5-yl)-1-methyl-1H-pyrrole-2-carbonitrile (WAY-255348)” (J Med Chem, 2008).

The term half-life denotes the time needed for the level to fall by half in the phase considered. By ED50 is commonly meant the midpoint of the dose-response relation. As usually defined, the clearance is the volume of plasma or blood freed of the substance per unit of time. What is called bioavailability is the share of a dose that reaches the circulation, judged against a reference dose that is usually intravenous.

Calls of active or inactive are those of the source.

Data set [1] is described as follows: Half life in Sprague-Dawley rat at 0.5 mg/kg, iv. In kind it is ADME, organism-based. On the set-up: dose 0.5 mg/kg, route intravenous. The conditions noted are these: in vivo. The method, boiled down: (§1)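 Female Sprague–Dawley rats dosed as 1-in-4 cassette or discrete studies. iv in DMSO/PEG200 20:80; po in aqueous 2% Tween 80/0.5% methyl cellulose. Parameters reported: C0, Cmax, t1/2, plasma clearance, Vss, AUC0-inf and %F.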

The test system of data set [2] is Rhesus monkey. Kind of data set: Effect on ovulation rate of rhesus monkey. The class given is functional, organism-based. The conditions noted are these: Macaca mulatta. The procedure, abridged:
(§2)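 Adult female rhesus macaques (n=3) with regular cycles dosed 10 mg/(kg·day) po in 2% Tween 80/0.5% methylcellulose with cherry flavoring for 28 days from cycle day 2. Serum estradiol and progesterone measured every 3 days. Necropsy on day 28. Uterine weights are of half the uterus; KI-67 and mitotic indices counted per 1000 cells. Values given as mean ± SE.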

Data set [3] can be described thus: Stability in human liver microsome assessed as half life. The class given is ADME. The conditions noted are these: liver microsomes. The method, boiled down:
(§3)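 Female rat, cynomolgus monkey and human liver microsome stability; half-life (min) reported.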
For orientation: Liver microsomes are a subcellular fraction often used to study metabolism.

The nature of data set [4]: Drug level in Sprague-Dawley rat at 0.5 mg/kg, iv. In kind it is ADME, organism-based. Set-up: dose 0.5 mg/kg, route intravenous. The settings on record: in vivo. The procedure, abridged: as §1
The test system of another data set is Cynomolgus monkey. Kind of data set: Induction of early menses in cynomolgus monkey at 5 mg/kg, po. The settings on record: in vivo. The class given is organism-based, Macaca fascicularis. On the set-up: dose 5 mg/kg, route oral.
Another data set is filed under the species Rattus norvegicus. Kind of data set: Antagonist activity in rat uterus assessed as progesterone-induced decidualization response in stromal cells. In kind it is functional. The method, boiled down: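 Female rat decidualization model: compound given orally in 0.5% methyl cellulose/2% Tween 80 to antagonize the progesterone-induced decidual response of uterine stromal cells. ED50 reported.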

Data set [5] has as its system Rhesus monkey. Kind of data set: Effect on cell proliferation in rhesus monkey assessed basalis mitotic index. In kind it is functional, Macaca mulatta. The method, boiled down:
as §2

Data set [6] in a line: Volume of distribution at steady state in Sprague-Dawley rat at 1 mg/kg, iv. In kind it is ADME, organism-based. The settings on record: in vivo, read-out: Vdss. Set-up: dose 1 mg/kg, route intravenous. The procedure, abridged:
as §1

A short description of data set [7]: Stability in rat liver microsome assessed as half life. The class given is ADME. The conditions noted are these: liver microsomes. The procedure, abridged: as §3
Data set [8] is described as follows: Plasma clearance in Sprague-Dawley rat at 1 mg/kg, iv. In kind it is ADME, organism-based. Set-up: dose 1 mg/kg, route intravenous. The method, boiled down: as §1
Data set [9] is described as follows: Oral bioavailability in cynomolgus monkey at 5 mg/kg. The class given is ADME, organism-based, Macaca fascicularis. The settings on record: in vivo.
Data set [10] is described as follows: Oral bioavailability in Sprague-Dawley rat at 5 mg/kg. The settings on record: in vivo. The class given is ADME, organism-based. The method, boiled down: as §1

With `Cn1c(C#N)ccc1-c1cc(F)c2c(c1)C(C)(C)C(=O)N2`, the figures for the half-life in [1], in data set [3] and in data set [7] were 570 min, more than 30 min and 26 min, respectively. In addition, in the data set with Rhesus monkey [2], the outcome was inactive. In [4], this compound came in with a C0 of 385 ng/mL. Also, the Activity in the data set on Cynomolgus monkey is recorded as 75%; in the data set on Rhesus monkey [5], 0. In the data set filed under Rattus norvegicus, the ED50 turned out to be 0.3 mg/kg. In [6], the Vd amounted to 2.4 L/kg. Besides, in [8], the clearance was 4 mL/min/kg. Also, the bioavailability in data set [9] is 49%; in data set [10], 31%.
